The target of assay [1] is T1, Kinesin-like protein KIFC1 (Homo sapiens, UniProt Q9BW19).
T1 sequence (Q9BW19 whole entry): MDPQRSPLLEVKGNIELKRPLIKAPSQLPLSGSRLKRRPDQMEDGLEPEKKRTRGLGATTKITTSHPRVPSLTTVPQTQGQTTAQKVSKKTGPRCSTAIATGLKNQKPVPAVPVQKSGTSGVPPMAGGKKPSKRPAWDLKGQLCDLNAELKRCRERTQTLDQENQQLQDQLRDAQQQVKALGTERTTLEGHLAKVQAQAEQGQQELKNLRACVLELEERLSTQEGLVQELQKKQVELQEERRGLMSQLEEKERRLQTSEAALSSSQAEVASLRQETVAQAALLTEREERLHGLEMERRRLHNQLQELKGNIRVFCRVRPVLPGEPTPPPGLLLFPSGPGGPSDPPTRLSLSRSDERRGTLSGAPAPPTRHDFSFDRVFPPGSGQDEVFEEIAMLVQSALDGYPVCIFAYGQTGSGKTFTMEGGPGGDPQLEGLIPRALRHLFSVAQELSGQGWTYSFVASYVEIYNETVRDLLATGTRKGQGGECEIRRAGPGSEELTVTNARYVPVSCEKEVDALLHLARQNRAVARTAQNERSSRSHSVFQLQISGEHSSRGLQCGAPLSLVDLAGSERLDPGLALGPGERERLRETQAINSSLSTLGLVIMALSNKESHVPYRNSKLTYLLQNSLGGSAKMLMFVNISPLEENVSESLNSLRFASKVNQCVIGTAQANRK
Description: Binding affinity to N-terminal His-tagged full length recombinant human HSET assessed as dissociation constant incubated for 3 hrs in presence of 70 ug/ml of microtubules by fluorescence polarization assay. A digest of the protocol:
(§1)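 Full-length human N-His HSET titrated from 2000 to 0.5 nM. Preincubated 10 min with paclitaxel-stabilized preformed microtubules or reconstitution buffer, then added to 2.5 nM sulfoCy5 probe. Buffer: 20 mM HEPES pH 7.5, 200 mM NaCl, 10 mM MgCl2, 1 mM TCEP, 0.1 mM Triton X-100, 5% glycerol.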

The target of assay [2] is T1, Kinesin-like protein KIFC1. Description: Binding affinity to N-terminal His-tagged full length recombinant human HSET assessed as dissociation constant incubated for 3 hrs in presence of 7 ug/ml of microtubules by fluorescence polarization assay. A digest of the protocol:
as §1

Assay [3] deals with T2, Kinesin-like protein KIFC1 (Homo sapiens) (UniProt Q9BW19).
T2 sequence (whole entry): T1 sequence (Q9BW19 whole entry)
Description: Inhibition of N-terminal His-tagged full length recombinant human HSET assessed as inhibition of microtubule-stimulated ATPase activity incubated for 10 mins in presence of ultra-ATP by ADP-Glo kinase assay relative to control.

For assay [4], the target named is T2, Kinesin-like protein KIFC1 (Homo sapiens). Description: Binding affinity to HSET in human DLD-1 assessed as fold increase in signal at 3 uM incubated for 45 mins by Alexa-488 fluorophore staining immunofluorescence analysis. The assay is classed as cell-based. The method, boiled down:
(§2)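 DLD1 4N cells and CRISPR HSET-knockout DLD1 cells pretreated 2 h with 8 μM pro-TAME, then 45 min with 3 μM TCO click probe plus 8 μM MG-132 in DMEM/1% FBS. After washes, fixed in 4% PFA and reacted with 400 nM tetrazine-Cy5 for 10 min at room temperature. Stained for pericentrin, KIFC1 (Alexa-488) and DAPI; confocal 40× imaging; signal expressed relative to tetrazine-Cy5 alone.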

For assay [5] the target is unchanged. Description: Binding affinity to HSET in human DLD-1 with HSET knockout assessed as fold increase in signal at 3 uM incubated for 45 mins by Alexa-488 fluorophore staining immunofluorescence analysis. The assay is classed as cell-based. A digest of the protocol:
as §2

Assay [6] concerns the target T1, Kinesin-like protein KIFC1. Description: Displacement of FP-Probe from N-terminal His-tagged full length recombinant human HSET incubated for 2 hrs by fluorescence polarization based competitive binding assay. A digest of the protocol:
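Competitive FP assay with 400 nM full-length human N-His HSET and 2.5 nM sulfoCy5 probe in 20 mM HEPES pH 7.5, 200 mM NaCl, 10 mM MgCl2, 1 mM TCEP, 0.1 mM Triton X-100, 5% glycerol. 11-point compound series from 100 to 0.001 μM final.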
Background: Fluorescence polarisation rises when a labelled molecule tumbles more slowly, as on binding a larger partner.

The target of assay [7] is T2, Kinesin-like protein KIFC1 (Homo sapiens). Description: Displacement of CCT369834 probe from HSET in human DLD-1 cells assessed as decrease in localization of CCT369834 probe at 0.1 to 10 uM incubated for 45 mins by TZ-Cy5 staining immunofluorescence analysis. Format: cell-based. Particulars: dose 0.1-10 µM. The method, boiled down:
(§3)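 Target engagement in DLD1 4N cells, with HSET-knockout DLD1 as negative control. Cells pretreated 2 h with 8 μM pro-TAME, then given 3 μM TCO probe alone or with competitor plus 8 μM MG-132 in 1% FBS medium for 45 min. Washed, PFA-fixed, then 400 nM tetrazine-Cy5 for 10 min. Stained for pericentrin, KIFC1 and DAPI, followed by confocal 3D segmentation of mitotic poles. Cy5/KIFC1 pole intensity ratio, with KO signal subtracted, normalized to probe-alone control; n > 100 cells per replicate, two replicates per concentration.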

Assay [8] has the same target. Description: Displacement of CCT369834 probe from HSET in human DLD-1 cells assessed as decrease in localization of CCT369834 probe at 0.1 to 10 uM incubated for 45 mins by Alexa-488 fluorophore staining immunofluorescence analysis. Format: cell-based. As to conditions: dose 0.1-10 µM. The method, boiled down: as §3
Assay [9] has the same target. Description: Displacement of CCT369834 probe from HSET in human DLD-1 cells assessed as decrease in localization of CCT369834 probe at 0.1 to 10 uM incubated for 45 mins by DAPI staining immunofluorescence analysis. Format: cell-based. As to conditions: dose 0.1-10 µM. The method, boiled down:
as §3

Broadly, the Kd is the equilibrium constant for the complex coming apart. In the case of `CCCOC(=O)c1sc(NC(=O)C[C@H](CCCNC(=O)CCCCC[N+]2=C(/C=C/C=C/C=C3/N(C)c4ccc(S(=O)(=O)O)cc4C3(C)C)C(C)(C)c3cc(S(=O)(=O)O)ccc32)NC(=O)c2cccc(-c3noc(C)n3)c2)nc1C`, the Kd in assay [1] amounted to 332 nM; in assay [2], 315 nM.
The term inhibition denotes the relative decrease from the control value, in per cent. As to `CCOC(=O)c1sc(NC(=O)CCNC(=O)c2ccccc2)nc1C`, the inhibition in assay [3] turned out to be 47%.
Consider `CCCOC(=O)c1sc(NC(=O)C[C@H](CCCN(C)CC#CCNC(=O)O[C@@H]2CC/C=C/CCC2)NC(=O)c2cccc(-c3noc(C)n3)c2)nc1C`, for which the fold change (FC) in assay [4] was found to be 14; in assay [5], 7.
In general, IC50 refers to the midpoint of a concentration-inhibition curve. Consider `CCOC(=O)c1sc(NC(=O)CCNC(=O)c2cccc(-c3noc(C)n3)c2)nc1C`, for which the half-maximal inhibitory concentration (IC50) in [6] is 109 nM.
Turning to `CCOC(=O)c1sc(NC(=O)CCNC(=O)C2CCCC(C)C2)nc1C` (stereo not given), the inhibition in [3] turned out to be 47%.
As to `CCCOC(=O)c1sc(NC(=O)C[C@H](CCCN(C)C)NC(=O)c2cccc(-c3noc(C)n3)c2)nc1C`, the Activity result in assay [7], in [8] and in [9] was “Dose-Dependent Effect” each time.
